Test results published in ChEMBL document CHEMBL1125838, “Conformational restriction of the phenylalanine residue in a cyclic opioid peptide analogue: effects on receptor selectivity and stereospecificity” (J Med Chem, 1991).

Tests used:
[1] = species on record: Cavia porcellus; experiment: Compound was tested in vitro for inhibition of electrically evoked contractions of the guinea pig ileum; type: functional
Summary of the method: (§1)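 Electrically stimulated guinea pig ileum or mouse vas deferens preparations; inhibition of evoked contractions measured. Each preparation also gave a log dose-response curve for the [Leu5]enkephalin standard, and test IC50 values were normalized against it. Naloxone Ki came from the ratio of IC50 values with and without a fixed naloxone concentration.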

[2] = species on record: Cavia porcellus; experiment: Relative potency towards guinea pig ileum relative to [Leu5]-enkephalin; type: functional
Summary of the method: (§2)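 The [Leu5]enkephalin standard's log dose-response curve was run on each individual ileum or vas deferens preparation. Test IC50 values for inhibition of electrically evoked contractions were normalized to it, giving potency relative to [Leu5]enkephalin.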

[3] = species on record: Mus musculus; experiment: Relative potency towards mouse vas deferens relative to [Leu5]-enkephalin; type: functional; summary of the method: as §2
[4] = target: Delta-type opioid receptor (Rattus norvegicus, UniProt P33533); experiment: Displacement of [3H]DSLET from rat brain membrane opioid receptor delta
Summary of the method: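 Rat brain membranes incubated with 0.78 nM [3H]DSLET at 0 °C for 2 h. IC50 taken from log dose-displacement curves.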

[5] = target: Mu-type opioid receptor (Rattus norvegicus, UniProt P33535); experiment: Displacement of [3H]DAGO from rat brain membrane opioid receptor mu
[6] = species on record: Mus musculus; experiment: Compound was tested in vitro for inhibition of electrically evoked contractions of the mouse vas deferens; type: functional; summary of the method: as §1

Chain of Delta-type opioid receptor (P33533 whole entry): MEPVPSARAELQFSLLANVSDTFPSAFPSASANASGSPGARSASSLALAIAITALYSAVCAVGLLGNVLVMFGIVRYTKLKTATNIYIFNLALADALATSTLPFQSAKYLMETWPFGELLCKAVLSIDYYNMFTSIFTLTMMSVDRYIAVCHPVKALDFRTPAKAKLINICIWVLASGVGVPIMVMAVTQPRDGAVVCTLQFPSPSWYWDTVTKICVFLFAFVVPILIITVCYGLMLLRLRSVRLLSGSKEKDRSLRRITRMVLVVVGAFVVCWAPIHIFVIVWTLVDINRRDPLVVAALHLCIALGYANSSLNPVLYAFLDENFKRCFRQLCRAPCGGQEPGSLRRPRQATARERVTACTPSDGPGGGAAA
Chain of Mu-type opioid receptor (P33535 whole entry): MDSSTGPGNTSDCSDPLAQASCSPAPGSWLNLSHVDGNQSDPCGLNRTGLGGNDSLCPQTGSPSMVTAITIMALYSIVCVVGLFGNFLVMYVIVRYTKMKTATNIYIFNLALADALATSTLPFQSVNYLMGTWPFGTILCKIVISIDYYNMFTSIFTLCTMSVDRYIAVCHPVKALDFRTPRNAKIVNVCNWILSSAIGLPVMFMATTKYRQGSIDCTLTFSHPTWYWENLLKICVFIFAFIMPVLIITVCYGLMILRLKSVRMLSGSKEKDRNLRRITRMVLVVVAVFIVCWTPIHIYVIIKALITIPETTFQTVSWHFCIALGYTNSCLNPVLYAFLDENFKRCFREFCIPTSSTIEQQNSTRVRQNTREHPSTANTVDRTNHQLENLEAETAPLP

| SMILES | IC50 [1] [nM] | Relative potency [2] | Relative potency [3] | Ki [4] [nM] | Ki [5] [nM] | IC50 [6] [nM] | Relative potency [6] [nM] |
| --- | --- | --- | --- | --- | --- | --- | --- |
| CN1C(=O)[C@H](NC(=O)[C@@H](N)Cc2ccc(O)cc2)CCCNC(=O)CC[C@@H](C(N)=O)NC(=O)[C@@H]1Cc1ccccc1 | 707 | 0.348 | 0.00551 | 12800 | 1000 | 2070 | – |
| NC(=O)[C@@H]1CCC(=O)NCCC[C@@H](NC(=O)[C@@H](N)Cc2ccc(O)cc2)C(=O)N[C@H](CCc2ccccc2)C(=O)N1 | 728 | 0.338 | 0.00274 | 2600 | 258 | 4160 | – |
| NC(=O)[C@@H]1CCC(=O)NCCC[C@@H](NC(=O)[C@@H](N)Cc2ccc(O)cc2)C(=O)N[C@H](Cc2ccccc2)C(=O)N1 | – | 0.28 | 0.00295 | 14000 | – | – | 3860 |
| NC(=O)[C@@H]1CCC(=O)NCCC[C@@H](NC(=O)[C@@H](N)Cc2ccc(O)cc2)C(=O)NC2(Cc3ccccc3C2)C(=O)N1 [listing 1 of 2 here] | 7.21 | – | – | 209 | 4.21 | 36.5 | – |
| NC(=O)[C@@H]1CCC(=O)NCCC[C@@H](NC(=O)[C@@H](N)Cc2ccc(O)cc2)C(=O)NC2(Cc3ccccc3C2)C(=O)N1 [listing 2 of 2 here] | – | 34.1 | 0.312 | – | – | – | – |
| NC(=O)[C@@H]1CCC(=O)NCCC[C@@H](NC(=O)[C@@H](N)Cc2ccc(O)cc2)C(=O)N[C@@H](Cc2ccccc2)C(=O)N1 | 1.17 | 210 | 10.3 | 3.21 | 0.981 | 1.11 | – |
| NC(=O)[C@@H]1CCC(=O)NCCC[C@@H](NC(=O)[C@@H](N)Cc2ccc(O)cc2)C(=O)N2Cc3ccccc3C[C@H]2C(=O)N1 | 3060 | 0.0803 | 0.00156 | 50100 | 2410 | 7310 | – |
| NC(=O)[C@@H]1CCC(=O)NCCC[C@@H](NC(=O)[C@@H](N)Cc2ccc(O)cc2)C(=O)N[C@@H](Cc2ccc3ccccc3c2)C(=O)N1 | 4.07 | 60.5 | 1.05 | 50.7 | 2.56 | 10.9 | – |
| NC(=O)[C@@H]1CCC(=O)NCCC[C@@H](NC(=O)[C@@H](N)Cc2ccc(O)cc2)C(=O)N[C@@H](CCc2ccccc2)C(=O)N1 | 5.82 | 42.3 | 0.332 | 15.4 | – | 34.3 | – |
| Cc1ccccc1C[C@@H]1NC(=O)[C@H](NC(=O)[C@@H](N)Cc2ccc(O)cc2)CCCNC(=O)CC[C@@H](C(N)=O)NC1=O | 0.543 | 453 | 10.3 | 9.22 | 1.92 | 1.11 | – |
| C[C@]1(Cc2ccccc2)NC(=O)[C@H](NC(=O)[C@@H](N)Cc2ccc(O)cc2)CCCNC(=O)CC[C@@H](C(N)=O)NC1=O | 3.31 | 74.3 | 2.07 | 54.6 | 7.17 | 5.51 | – |
| NC(=O)[C@@H]1CCC(=O)NCCC[C@@H](NC(=O)[C@@H](N)Cc2ccc(O)cc2)C(=O)N[C@]2(CCc3ccccc3C2)C(=O)N1 (single isomer, unassigned) | 31.6 | 7.78 | 0.0449 | 1570 | 8.26 | 254 | – |
| NC(=O)[C@@H]1CCC(=O)NCCC[C@@H](NC(=O)[C@@H](N)Cc2ccc(O)cc2)C(=O)N[C@@]2(CCc3ccccc3C2)C(=O)N1 (single isomer, unassigned) | 285 | 0.863 | 0.00371 | 3510 | 26.3 | 3070 | – |
